# In ChEMBL document CHEMBL4828745, “Discovery and Structure-Activity Relationships of Quinazolinone-2-carboxamide Derivatives as Novel Orally Efficacious Antimalarials” (J Med Chem, 2021):
# Columns and labels:
# Plasmodium falciparum [1] = experiment: Antiplasmodial activity against Plasmodium falciparum 3D7 infected in human erythrocyte assessed as intraerythrocytic growth inhibition incubated for 72 hrs by DAPI-staining based imaging analysis; type: functional, organism-based; details: 3D7, 72 h
# Procedure, shortened: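 P. falciparum 3D7 cultured in RPMI1640 with hypoxanthine, HEPES, 2.5 mg/mL AlbuMAX II and 5% human serum. Sorbitol-synchronized rings exposed 72 h at 37 °C under 5% CO2/5% O2, then DAPI-stained with saponin/Triton X-100 for 8 h in the dark. High-content imaging with spot detection. Duplicate points. Reference antimalarials run in each assay.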
# Plasmodium falciparum [2] = experiment: Antimalarial activity against Plasmodium falciparum TM90C2b harbouring Pf-crt, Pf-mdrl,Pfd-hfr, Pf-cytbQ0 mutated loci assessed as inhibition of parasite growth incubated for […] by [3H]hypoxanthine incorporation assay based liquid scintillation counting method; type: functional, organism-based
# Procedure, shortened: (§1)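 Drug-resistant laboratory P. falciparum strains were compared against the sensitive strain NF54. Growth inhibition was read by a modified [3H]hypoxanthine incorporation assay over 72 h. IC50 is the mean of two independent biological replicates. Chloroquine and artesunate served as controls.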
# Plasmodium falciparum [3] = experiment: Antimalarial activity against Plasmodium falciparum 7G8 harbouring Pf-crt, Pf-mdrl,Pf-dhfr, Pf-dhps mutated loci assessed as inhibition of parasite growth incubated for […] by [3H]hypoxanthine incorporation assay based liquid scintillation counting method; type: functional, organism-based; procedure, shortened: as §1
# [4] = Stability in Sprague-Dawley rat plasma assessed as compound remaining at 1000 ng/ml after 2 hrs by LC-MS analysis; type: ADME, cell-free; details: read-out: Stability
# Procedure, shortened: (§2)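 Pooled plasma (human, 3 donors; or male Sprague Dawley rat) spiked to nominal 1000 ng/mL, with at most 0.2% DMSO and 0.4% acetonitrile final. Held at 37 °C with timed aliquots. LC-MS against matrix standards with diazepam internal standard. Percent remaining is relative to the 5 min sample.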
# Plasmodium falciparum [5] = experiment: Antimalarial activity against Plasmodium falciparum Cam3.1 harbouring Pf-crt, Pf-mdrl,Pf-dhfr, Pf-dhps, pf-kelch13 mutated loci assessed as inhibition of parasite growth incubated for […] by [3H]hypoxanthine incorporation assay based liquid scintillation counting method; type: functional, organism-based; procedure, shortened: as §1
# Plasmodium falciparum [6] = experiment: Antimalarial activity against Plasmodium falciparum K1 harbouring Pf-crt, Pf-mdrl,Pf-dhfr, Pf-dhps mutated loci assessed as inhibition of parasite growth incubated for […] by [3H]hypoxanthine incorporation assay based liquid scintillation counting method; type: functional, organism-based; procedure, shortened: as §1
# CYP2D6 = CYP2D6 (Homo sapiens, UniProt P10635); experiment: Inhibition of CYP2D6 (unknown origin) at 10 uM by UPLC-MS analysis relative to control; type: ADME
# Procedure, shortened: (§3)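 Human liver microsomes, using a substrate-specific metabolite approach. Test compound at 1 and 10 μM. Reference inhibitors: furafylline (1A2), sulfaphenazole (2C9), quinidine (2D6), ketoconazole (3A4). Specific metabolites quantified by UPLC-MS. Percent inhibition relative to incubation without inhibitor.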
# [7] = Intrinsic clearance in human liver microsomes at […] by LC-MS/MS analysis; type: ADME, Microsome
# Procedure, shortened: (§4)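 Liver microsomes (human, mouse or rat) at 0.4 mg/mL protein, 37 °C, with an NADPH-regenerating system. Compound at 0.25 or 0.5 μM. Acetonitrile/diazepam quench, LC-MS quantitation. CLint from the first-order degradation rate constant.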
# [8] = Toxicity in SCID mouse infected with Plasmodium falciparum 3D70087/N9 at 50 to 100 mg/kg, po for 4 consecutive days measured after 7 days of post infection; type: organism-based; details: in vivo, 96 h, dose 50-100 mg/kg, time 4 day
# CYP2C9 = CYP2C9 (Homo sapiens, UniProt P11712); experiment: Inhibition of CYP2C9 (unknown origin) at 10 uM by UPLC-MS analysis relative to control; type: ADME; procedure, shortened: as §3
# [9] = Cytotoxicity against human HEK293 cells assessed as cell viability incubated for 72 hrs by Alamar blue assay; type: cell-based
# Procedure, shortened: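 HEK293 cells handled with the same incubation, compound addition and timing as the 72 h parasite assay. Alamar Blue, diluted in growth medium, was incubated 4 h at 37 °C/5% CO2, then 20 h at room temperature before plate read.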
# CYP3A4 = CYP3A4 (Homo sapiens, UniProt P08684); experiment: Inhibition of CYP3A4 (unknown origin) at 10 uM by UPLC-MS analysis relative to control; type: ADME; procedure, shortened: as §3
# [10] = Fraction unbound in human plasma; type: ADME, cell-free
# Procedure, shortened: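 Human plasma protein binding measured by rapid equilibrium dialysis.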
# Plasmodium falciparum [11] = experiment: Antimalarial activity against wild type Plasmodium falciparum Dd2 assessed as inhibition of parasite growth incubated for […] by [3H]hypoxanthine incorporation assay based liquid scintillation counting method; type: functional, organism-based
# Procedure, shortened: (§5)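 Genetically engineered P. falciparum lines carried mutations introduced into the Dd2 wild-type strain, which was tested alongside them. Growth inhibition was read by [3H]hypoxanthine incorporation over 72 h. IC50 is the mean of two independent biological replicates. Chloroquine and artesunate served as controls.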
# Plasmodium falciparum [12] = experiment: Antimalarial activity against Plasmodium falciparum Dd2 ELQ-300 mutant harbouring Pf-cytB assessed as inhibition of parasite growth incubated for […] by [3H]hypoxanthine incorporation assay based liquid scintillation counting method; type: functional, organism-based; procedure, shortened: as §5
# Plasmodium falciparum [13] = experiment: Antimalarial activity against Plasmodium falciparum Dd2 […] mutant harbouring Pf-car1 assessed as inhibition of parasite growth incubated for […] by [3H]hypoxanthine incorporation assay based liquid scintillation counting method; type: functional, organism-based; procedure, shortened: as §5
# Plasmodium falciparum [14] = experiment: Antimalarial activity against Plasmodium falciparum Dd2 MMV048 mutant harbouring Pf-pi4k assessed as inhibition of parasite growth incubated for […] by [3H]hypoxanthine incorporation assay based liquid scintillation counting method; type: functional, organism-based; procedure, shortened: as §5
# Plasmodium falciparum [15] = experiment: Antimalarial activity against Plasmodium falciparum Dd2 DDD498 mutant harbouring Pf-cytB assessed as inhibition of parasite growth incubated for […] by [3H]hypoxanthine incorporation assay based liquid scintillation counting method; type: functional, organism-based; procedure, shortened: as §5
# Hepatocyte = experiment: Cytotoxicity against human hepatocyte measured after 96 hrs; type: cell-based; details: hepatocytes
# [16] = Intrinsic clearance in mouse liver microsomes at […] by LC-MS/MS analysis; type: ADME, Microsome; procedure, shortened: as §4
# [17] = Stability in human plasma assessed as compound remaining at 1000 ng/ml after 2 hrs by LC-MS analysis; type: ADME, cell-free; details: read-out: Stability; procedure, shortened: as §2
# Plasmodium falciparum [18] = experiment: Antiplasmodial activity against liver stage Plasmodium falciparum NF54 sporozoites infected in human hepatocytes assessed as maximal parasite killing measured after 96 hrs by schizont assay relative to control; type: functional
# Plasmodium falciparum [19] = experiment: Antimalarial activity against Plasmodium falciparum NF54 assessed as inhibition of parasite growth incubated for 72 hrs by [3H]hypoxanthine incorporation assay based liquid scintillation counting method
# [20] = Ratio of drug level in whole blood to plasma in Sprague-Dawley rat by LC-MS analysis; type: ADME, cell-free; details: whole blood and plasma
# Procedure, shortened: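 Apparent whole-blood-to-plasma partitioning measured in vitro in rat blood.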
# Plasmodium falciparum [21] = experiment: Antiplasmodial activity against liver stage Plasmodium falciparum NF54 sporozoites infected in human hepatocytes assessed as parasite killing measured after 96 hrs by schizont assay; type: functional, organism-based; details: NF54, 96 h
# Plasmodium falciparum [22] = experiment: Antiplasmodial activity against asexual blood stage Plasmodium falciparum 3D7 (MR4) infected in erythrocytes assessed as parasite reduction ratio at 10 times of IC50 concentration treated up to 120 hrs measured after 21 days of serial dilution; type: functional; details: time hrs <=120
# Procedure, shortened: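 Samples taken every 24 h and washed free of drug. Viable parasites counted by limiting dilution: 3-fold serial dilutions, four independent series, growth scored at 21 days and confirmed at 28 days.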
# Plasmodium falciparum [23] = experiment: Antimalarial activity against Plasmodium falciparum Dd2 DSM265 mutant harbouring […] assessed as inhibition of parasite growth incubated for […] by [3H]hypoxanthine incorporation assay based liquid scintillation counting method; type: functional, organism-based; procedure, shortened: as §5
# Sequence of CYP2D6 (P10635 whole entry): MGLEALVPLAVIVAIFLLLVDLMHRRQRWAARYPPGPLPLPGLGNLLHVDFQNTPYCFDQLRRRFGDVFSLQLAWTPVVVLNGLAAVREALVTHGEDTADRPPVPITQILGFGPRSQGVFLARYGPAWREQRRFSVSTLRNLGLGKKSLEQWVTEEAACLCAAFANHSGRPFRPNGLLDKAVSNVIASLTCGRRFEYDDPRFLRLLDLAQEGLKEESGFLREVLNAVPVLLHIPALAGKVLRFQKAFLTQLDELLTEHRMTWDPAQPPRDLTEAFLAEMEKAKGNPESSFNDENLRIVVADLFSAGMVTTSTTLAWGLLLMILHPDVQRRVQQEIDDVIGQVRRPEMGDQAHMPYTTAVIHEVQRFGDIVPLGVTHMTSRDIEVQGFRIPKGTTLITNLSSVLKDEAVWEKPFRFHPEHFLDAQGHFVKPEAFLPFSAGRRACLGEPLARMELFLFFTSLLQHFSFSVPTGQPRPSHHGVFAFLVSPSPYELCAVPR
# Sequence of CYP2C9 (P11712 whole entry): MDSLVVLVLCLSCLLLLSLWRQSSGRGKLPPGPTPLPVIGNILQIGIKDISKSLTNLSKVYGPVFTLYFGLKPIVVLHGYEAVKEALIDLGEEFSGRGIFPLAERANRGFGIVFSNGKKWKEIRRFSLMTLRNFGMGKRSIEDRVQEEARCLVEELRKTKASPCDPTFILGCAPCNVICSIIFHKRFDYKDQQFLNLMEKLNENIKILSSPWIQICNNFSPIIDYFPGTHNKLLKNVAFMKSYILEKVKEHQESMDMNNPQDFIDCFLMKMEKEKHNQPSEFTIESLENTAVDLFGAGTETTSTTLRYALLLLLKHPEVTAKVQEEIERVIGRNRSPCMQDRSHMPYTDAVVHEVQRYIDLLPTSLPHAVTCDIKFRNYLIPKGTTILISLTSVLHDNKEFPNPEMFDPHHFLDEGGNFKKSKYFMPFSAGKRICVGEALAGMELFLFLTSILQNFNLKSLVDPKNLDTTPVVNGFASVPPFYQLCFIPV
# Sequence of CYP3A4 (P08684 whole entry): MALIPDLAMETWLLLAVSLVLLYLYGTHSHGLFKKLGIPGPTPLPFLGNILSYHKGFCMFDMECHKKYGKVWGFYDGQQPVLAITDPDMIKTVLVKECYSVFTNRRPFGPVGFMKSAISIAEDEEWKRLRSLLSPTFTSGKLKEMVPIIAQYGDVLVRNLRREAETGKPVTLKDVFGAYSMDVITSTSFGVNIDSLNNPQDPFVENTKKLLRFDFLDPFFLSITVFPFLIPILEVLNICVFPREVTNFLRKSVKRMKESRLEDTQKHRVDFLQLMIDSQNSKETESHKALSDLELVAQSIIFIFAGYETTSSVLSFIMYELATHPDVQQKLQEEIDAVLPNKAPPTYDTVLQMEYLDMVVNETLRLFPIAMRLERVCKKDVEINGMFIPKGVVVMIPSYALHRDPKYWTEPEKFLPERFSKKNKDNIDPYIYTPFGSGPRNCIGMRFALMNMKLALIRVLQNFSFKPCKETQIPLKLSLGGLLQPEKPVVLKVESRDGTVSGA
compound,measurement,setting,value
CCc1cccc(CNC(=O)c2nc3cccc(COCc4ccc(C(=O)O)cc4)c3c(=O)[nH]2)c1,IC50,Plasmodium falciparum [1],25 nM
same,IC50,Plasmodium falciparum [2],24 nM
same,IC50,Plasmodium falciparum [3],16 nM
same,"remaining at 2 h, 1000 ng/ml",[4],93.4%
same,IC50,Plasmodium falciparum [5],31 nM
same,IC50,Plasmodium falciparum [6],31 nM
same,inhibition at 10 µM,CYP2D6,< 10%
same,CLH,[7],35 uL/ml.millig
same,Activity,[8],Non-Toxic
same,inhibition at 10 µM,CYP2C9,55%
same,CC50 at 72 h,[9],> 40000 nM
same,inhibition at 10 µM,CYP3A4,< 10%
same,Fu,[10],0.2%
same,IC50,Plasmodium falciparum [11],33 nM
same,IC50,Plasmodium falciparum [12],20 nM
same,IC50,Plasmodium falciparum [13],18 nM
same,IC50,Plasmodium falciparum [14],27 nM
same,IC50,Plasmodium falciparum [15],19 nM
same,Activity,Hepatocyte,Non-Toxic
same,CLH,[16],183 uL/ml.millig
same,"remaining at 2 h, 1000 ng/ml",[17],100%
same,Emax,Plasmodium falciparum [18],50%
same,IC50,Plasmodium falciparum [19],60 nM
same,blood plasma ratio,[20],0.62
same,IC50,Plasmodium falciparum [21],75 nM
same,Ratio,Plasmodium falciparum [22],4.6
same,IC50,Plasmodium falciparum [23],23 nM
